Legend:
[1] = molecular target: T1, GABA-A receptor; alpha-1/beta-2/gamma-2 (Rattus norvegicus) (UniProt P18508+P62813+P63138); test: In vitro direct current effect against rat GABA receptor alpha-1-beta-2-gamma-2 subunits expressed in Xenopus laevis oocytes at 10 uM (ratio +/- compound, without GABA); type: cell-based; conditions: Oocyte
Procedure, shortened: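 Same oocyte α1β2γ2L voltage-clamp setup at -70 mV, with peak current over 20 s applications. Compound was applied at 10 μM without GABA. Directly gated current is expressed as a ratio to the current evoked by 2 μM GABA, from at least four oocytes.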

[2] = molecular target: T1, GABA-A receptor; alpha-1/beta-2/gamma-2 (Rattus norvegicus); test: In vitro current effect against rat GABA receptor alpha-1-beta-2-gamma-2 subunits expressed in Xenopus laevis oocytes at 0.1 uM (ratio +/- compound); type: cell-based; conditions: Oocyte
Procedure, shortened: (§1)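 Two-electrode voltage clamp at -70 mV, 2–5 days after injecting rat α1, β2 and γ2L cRNA (20–40 ng total, equal parts) into defolliculated stage V–VI oocytes held at 18 °C in ND96. Compound was co-applied with 2 μM GABA for 20 s and peak current measured. Value is the ratio of current with/without compound, from at least four oocytes.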

[3] = molecular target: T1, GABA-A receptor; alpha-1/beta-2/gamma-2 (Rattus norvegicus); test: In vitro current effect against rat GABA receptor alpha-1-beta-2-gamma-2 subunits expressed in Xenopus laevis oocytes at 10 uM (ratio +/- compound); type: cell-based; conditions: Oocyte; procedure, shortened: as §1
[4] = molecular target: GABA-A receptor; anion channel; test: Non-competitive displacement of [35S]TBPS from picrotoxin binding site found in heterogeneous Gamma-aminobutyric acid A receptor in rat brain membranes.; type: cell membranes
Procedure, shortened: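 Rat brain membranes (washed P2, 0.5 mg/mL final protein) incubated 2 h at room temperature with 5 μM GABA, 2 nM [35S]TBPS and steroid from DMSO (final 1 nM–10 μM) in 200 mM NaCl/50 mM potassium phosphate, pH 7.4. Nonspecific binding defined with 200 μM picrotoxinin. Filtration, scintillation counting, Hill fit for IC50. Triplicate points, two or three curves per steroid.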

[5] = molecular target: T1, GABA-A receptor; alpha-1/beta-2/gamma-2 (Rattus norvegicus); test: In vitro current effect against rat GABA receptor alpha-1-beta-2-gamma-2 subunits expressed in Xenopus laevis oocytes at 1 uM (ratio +/- compound); type: cell-based; conditions: Oocyte; procedure, shortened: as §1
[6] = Loss of righting reflex in Xenopus laevis tadpole.; type: functional, frog; conditions: Amphibia, read-out: ED50 (the source's name)
Procedure, shortened: (§2)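 Groups of 10 early pre-limb-bud X. laevis tadpoles were placed in 100 mL oxygenated Ringer's containing compound at various concentrations. Compound came from a 10 mM DMSO stock, about 0.1% DMSO final. Loss of righting and loss of swimming responses were scored. EC50 and Hill coefficient n were taken from a Hill equation fit.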

[7] = Hill coefficient for displacement of [35S]TBPS.; type: functional
Procedure, shortened: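 Rat brain membrane P2 fraction washed three times in 200 mM NaCl / 50 mM potassium phosphate, pH 7.4. Assay used 0.5 mg/mL protein, 5 μM GABA, 2 nM [35S]TBPS and steroid at 1 nM–10 μM final (0.5% DMSO), 2 h at room temperature, then filtration and scintillation counting. Nonspecific binding was taken with 200 μM picrotoxinin. Triplicate points, 2–3 curves per steroid; Hill equation fit gives n.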

[8] = Hill coefficient for loss of righting response.; type: functional; procedure, shortened: as §2
[9] = Loss of swimming behavior in Xenopus laevis tadpole.; type: functional, frog; conditions: Amphibia, read-out: ED50 (the source's name); procedure, shortened: as §2
[10] = Hill coefficient for loss of swimming response.; type: functional; procedure, shortened: as §2

SMILES | Ratio [1] | Ratio [2] | Ratio [3] | IC50 [4] [µM] | Ratio [5] | EC50 [6] [µM] | nHill [7] | nHill [8] | EC50 [9] [µM] | nHill [10]
C[C@]12CC[C@@H](O)C[C@@H]1CC[C@H]1[C@@H]3CCC4CC(=O)CC[C@@]43CC[C@@H]12 (stereo partly drawn) | 0.06 | 1.3 | 2.93 | 1.44 | 1.61 | 2.37 | 0.95 | -2.02 | – | –
C[C@]12CC[C@@H](O)C[C@@H]1CC[C@@H]1[C@@H]2CC[C@]23C(=O)C=CC[C@H]2CC[C@@H]13 | 0.07 | 1.98 | 9.45 | 0.197 | 8.33 | 1.2 | 1.03 | – | 2.66 | -24.2
CC(=O)[C@H]1CC[C@H]2[C@@H]3CC[C@@H]4C[C@H](O)CC[C@]4(C)[C@H]3CC[C@]12C [ELTANOLONE] | 0.06 | 1.2 | 9.77 | – | 2.82 | 0.063 | 0.57 | -1.54 | 0.3 | -6.93
C[C@]12CC[C@@H](O)C[C@@H]1CC[C@H]1C3CCC4C(=O)C=CC[C@@]43CC[C@@H]12 (single isomer, unassigned) | 0.72 | 1.49 | 9.07 | 0.373 | 5.87 | 3.38 | 1.17 | -2.79 | – | –
C[C@]12CC[C@@H](O)C[C@H]1CC[C@H]1C3CCC4C(=O)C=CC[C@@]43CC[C@@H]12 (single isomer, unassigned) | 0.11 | 1.07 | 2.34 | 1.57 | 1.17 | 2.56 | 1.15 | -1.59 | 8.95 | -19.8
C[C@]12CC[C@@H](O)C[C@H]1CC[C@H]1[C@@H]3CCC4C=CC(=O)C[C@@]43CC[C@@H]12 (stereo partly drawn) | -0.02 | 1.07 | 4.5 | 0.268 | 1.83 | 1.05 | 0.64 | -16.6 | 2.72 | -22.1
C[C@]12CC[C@@H](O)C[C@H]1CC[C@H]1[C@@H]3CCC4CCC(=O)C[C@@]43CC[C@@H]12 (stereo partly drawn) | 0.01 | 0.97 | 3.17 | 0.899 | 1.03 | 1.44 | 0.89 | -3.02 | 3.55 | -17.5
C[C@]12CC[C@@H](O)C[C@@H]1CC[C@H]1[C@@H]3CCC4CCC(=O)C[C@@]43CC[C@@H]12 (stereo partly drawn) | 0.32 | 1.39 | 6.49 | 0.334 | 1.64 | 1.12 | 1.14 | -1.75 | 3.58 | -16.7
C[C@]12CC[C@@H](O)C[C@@H]1CC[C@H]1[C@@H]3CCC4C=CC(=O)C[C@@]43CC[C@@H]12 (stereo partly drawn) | 0.35 | 1.59 | 16.6 | 0.243 | 5.53 | 1.28 | 0.89 | -1.16 | 10 | -17
C[C@]12CC[C@@H](O)C[C@H]1CC[C@H]1[C@@H]3CCC4C(=O)CCC[C@@]43CC[C@@H]12 (stereo partly drawn) | -0.25 | 0.93 | 1.51 | 1.78 | 1.12 | 0.94 | 1.36 | -1.23 | 5.48 | -33.5
C[C@]12CC[C@@H](O)C[C@@H]1CC[C@@H]1[C@@H]2CC[C@]23C=CC(=O)C[C@H]2CC[C@@H]13 | -0.04 | 1.12 | 5.07 | 1.26 | 1.54 | 0.73 | 1 | -1.57 | 5.48 | -33.5
CC(=O)[C@H]1CC[C@H]2[C@@H]3CC[C@H]4C[C@H](O)CC[C@]4(C)[C@H]3CC[C@]12C [BREXANOLONE] | 0.37 | 1.26 | 9.65 | – | 3.89 | 0.42 | 0.89 | -1.83 | 5.5 | -7.5
C[C@]12CC[C@@H](O)C[C@H]1CC[C@H]1[C@@H]3CCC4CC(=O)CC[C@@]43CC[C@@H]12 (stereo partly drawn) | -0.1 | 0.97 | 2.65 | 3.23 | 1.11 | 2.47 | 0.73 | -1.86 | 9.43 | -18.7
C[C@]12CC[C@@H](O)C[C@@H]1CC[C@H]1[C@@H]3CCC4C(=O)CCC[C@@]43CC[C@@H]12 (stereo partly drawn) | 0 | 1.01 | 2.28 | 0.514 | 1.44 | 1.36 | 0.84 | -2.51 | 5.45 | -33.5
C[C@]12CC[C@@H](O)C[C@H]1CC[C@@H]1[C@@H]2CC[C@]23C(=O)C=CC[C@H]2CC[C@@H]13 | 0.2 | 1.36 | 21.4 | 0.105 | 3.15 | 0.4 | 0.9 | -4.97 | 1 | -18.6
C[C@]12CC[C@@H](O)C[C@H]1CC[C@@H]1[C@@H]2CC[C@]23C(=O)CCCC2CC[C@@H]13 (stereo partly drawn) | 0.04 | 1.26 | 10.4 | 0.329 | 3.45 | 0.04 | 0.95 | -4.97 | 0.89 | -18.2
C[C@]12CC[C@@H](O)C[C@H]1CC[C@@H]1[C@@H]2CC[C@]23C=CC(=O)C[C@H]2CC[C@@H]13 | 0.26 | 1.87 | 4.44 | 4.75 | 1.8 | 0.56 | 0.95 | -1.5 | 5.48 | -33.5
C[C@]12CC[C@@H](O)C[C@@H]1CC[C@@H]1[C@@H]2CC[C@]23C(=O)CCCC2CC[C@@H]13 (stereo partly drawn) | 0.39 | 1.22 | 10.7 | 0.301 | 3.05 | 0.32 | 1.01 | -1.75 | 1.73 | -36.5
